The list is a sample of the results.
PGC1a Ac signal – raises PGC1a acetylation signal in U2OS cells; 0.21% of 350,000 active; activation, % at 15.6 µM; AID 651723; U2OS PGC1a acetylation AlphaScreen, overnight;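 active = every replicate reaching activation of at least 50%, whatever the mean replicate activation; inconclusive = replicates that disagree or another doubt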;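 also: hits raise the AlphaScreen acetylation signal above neutral controls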
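Test system: U2OS cells expressing flag-PGC1a plus GCN5; Amount: 7000 U2OS cells per well; Compound: single test concentration per compound; Incubation: compound overnight at 37 °C, each detection step 1 h RT; Signal: AlphaScreen lysate read.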
G6PC hep suppr – PGC-1a acetylation activator altering hepatocyte G6PC expression | 240 tested, under 10 active | shares compounds with PGC1a Ac signal | primary mouse hepatocytes, G6PC mRNA qPCR, forskolin | G6PC suppression (normalized activity, % of positive control; higher = more suppression), % at 26 µM;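 active = dose curves showing G6PC suppression whose half-maximal dose is at most twice the top valid dose; inconclusive = flat curves with moderate negative activity, or unreliable fits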;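 also: G6PC expression relative to GAPDH housekeeping gene as delta delta Ct; 0% = median of neutral control wells and 100% = median of positive control wells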
Hep PCK1 suppr – PGC-1a acetylation activator altering hepatocyte PCK1 expression. PCK1 expression decrease, unspecified at 26 µM. 230 tested, under 10 active. primary mouse hepatocytes, PCK1 mRNA qPCR, forskolin-stimulated. shares compounds with PGC1a Ac signal;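 active = compounds lowering PCK1 expression whose fitted half-maximal concentration is at most twice the top tested dose; inconclusive = flat fit with moderate opposite-direction effect, or poor fit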;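 also: values are delta delta Ct of PCK1 relative to GAPDH; higher delta delta Ct means lower PCK1 expression so positive values indicate hits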
PGC1a hep suppr – hepatocyte PGC-1a expression change via PGC-1a acetylation activation. AID 743467. shares compounds with PGC1a Ac signal. 240 tested, under 10 active. primary mouse hepatocytes, PGC-1a mRNA qPCR, forskolin; top dose 26 µM. max activity (PGC-1a expression decrease), %;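 active = compound lowering PGC-1a expression with fitted half-maximal concentration at most twice its top tested dose; inconclusive = flat curve with moderate opposite-direction effect, or poor fit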;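 also: 0% = neutral control wells median and 100% = positive control wells median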
* hit, by the source's call; [ ] = remark or other dose.

What do the screens show for `C[C@@H]1CN([C@H](C)CO)C(=O)c2cc(NS(=O)(=O)c3cccs3)ccc2O[C@@H]1CN(C)S(=O)(=O)c1ccc(F)cc1`?
PGC1a Ac signal: -43

Results for O=C1/C(=C/c2ccncc2)CCC/C1=C\c1ccncc1 ?
PGC1a Ac signal: -78

Results for Cc1ccc(NC(=O)c2c(C(F)(F)F)nn(C)c2SCc2ccc(Cl)cc2)cc1C ?
PGC1a Ac signal: inconclusive; G6PC hep suppr: 14[8 µM]; Hep PCK1 suppr: 249; PGC1a hep suppr: 139

What do the screens show for `O=S(=O)(NCCSc1ccc(Cl)cc1)c1ccc(F)cc1`?
PGC1a Ac signal: -40

What do the screens show for `CC(=O)c1cccc(N(C(=O)c2cnccn2)C(C(=O)NCc2ccccc2)c2ccco2)c1` (stereo unspecified)?
PGC1a Ac signal: 96*; G6PC hep suppr: 45; Hep PCK1 suppr: 129; PGC1a hep suppr: 188

Results for COc1ccc(CCNc2ccc(C(CC(N)=O)NC(=O)c3cc(C)cc(C)c3)cc2[N+](=O)[O-])cc1 (stereo unspecified) ?
PGC1a Ac signal: -46

Results for O=C(N/N=C/c1ccccc1C(=O)O)c1cccc(S(=O)(=O)Nc2cc(Cl)ccc2Cl)c1 ?
PGC1a Ac signal: -47

What do the screens show for `COCCSc1ccccc1C(=O)Nc1cc(C)on1`?
PGC1a Ac signal: -51

Results for COc1ccc(-c2cc(C(=O)N/N=C/c3cc(OC)c(OC)cc3OC)c3ccccc3n2)cc1 ?
PGC1a Ac signal: -45

How did O=C(NC1CCCCC1)c1cccnc1C(=O)O do in these assays?
PGC1a Ac signal: -51; G6PC hep suppr: 40; Hep PCK1 suppr: 13; PGC1a hep suppr: 69

Results for O=C(NCc1csc(-c2cccs2)n1)c1cccc(Cl)c1 ?
PGC1a Ac signal: -43; G6PC hep suppr: 22; Hep PCK1 suppr: 37; PGC1a hep suppr: 53

Results for Cn1cc(-c2ccc(C(=O)NCc3cccc(Cl)c3)c3occc23)cn1 ?
PGC1a Ac signal: 59*; G6PC hep suppr: -68; Hep PCK1 suppr: -9.2; PGC1a hep suppr: 64

How did Cc1cc(C(=O)NNS(=O)(=O)c2ccc(F)cc2)nn1C(C)(C)C do in these assays?
PGC1a Ac signal: 456*; Hep PCK1 suppr: -0.84; PGC1a hep suppr: 10

What do the screens show for `COc1ccc(-c2nc(N)c(C#N)c(-c3cccnc3)c2C)cc1`?
PGC1a Ac signal: inconclusive; G6PC hep suppr: 2; Hep PCK1 suppr: 7.5; PGC1a hep suppr: 40

How did CC(C)[C@H]1COCCS(=O)(=O)N1Cc1ccccc1F do in these assays?
PGC1a Ac signal: -50

How did C[C@H]1CN([C@@H](C)CO)C(=O)c2cccc(NS(=O)(=O)c3ccc(F)cc3)c2O[C@H]1CN(C)Cc1ccc(C(F)(F)F)cc1 do in these assays?
PGC1a Ac signal: -55; G6PC hep suppr: 23; Hep PCK1 suppr: 37; PGC1a hep suppr: 89

How did O=C(O)CC1S/C(=N/N=C/c2ccc(Br)cc2)N(c2ccccc2)C1=O (stereo unspecified) do in these assays?
PGC1a Ac signal: -75

How did Cc1nc(N2CCN(S(=O)(=O)c3ccc(F)cc3)CC2)c2c(-c3cccs3)csc2n1 do in these assays?
PGC1a Ac signal: 83*; G6PC hep suppr: 307; Hep PCK1 suppr: 369; PGC1a hep suppr: 176

Results for O=C(NCc1ccccc1)N1CCC(n2cnc3cc(F)ccc32)CC1 ?
PGC1a Ac signal: 138*; Hep PCK1 suppr: 1.3; PGC1a hep suppr: 43

Results for COc1ccc2c(-c3ccccc3)cc(=O)[nH]c2c1 ?
PGC1a Ac signal: -42

Results for N#Cc1ccccc1COC(=O)c1ccc2c(c1)OCCO2 ?
PGC1a Ac signal: inconclusive; G6PC hep suppr: -9; Hep PCK1 suppr: 11; PGC1a hep suppr: -16

How did Cc1ccc2[nH]cc(C(=O)CN3CCN(c4ccccc4F)CC3)c2c1 do in these assays?
PGC1a Ac signal: -48; G6PC hep suppr: -39[8 µM]; Hep PCK1 suppr: -18; PGC1a hep suppr: 25

Results for CCOC(=O)/C(C#N)=N/Nc1ccc(S(=O)(=O)Nc2cc(OC)nc(OC)n2)cc1 ?
PGC1a Ac signal: -52

What do the screens show for `COc1ccc(C(=O)Nc2ccc3c4c(cccc24)CC3)cc1`?
PGC1a Ac signal: -86

How did O=C(Cc1ccccc1)Nc1nc(-c2ccc(F)c(F)c2)cs1 do in these assays?
PGC1a Ac signal: 62*; G6PC hep suppr: 70; Hep PCK1 suppr: 59; PGC1a hep suppr: 83

What do the screens show for `COC(=O)C(Nc1ccccc1Cl)(c1cc(C)c(O)c(C)c1)C(F)(F)F` (stereo unspecified)?
PGC1a Ac signal: 69*; G6PC hep suppr: 30; Hep PCK1 suppr: 19[8 µM]; PGC1a hep suppr: inconclusive

What do the screens show for `COc1ccccc1C(NC(C)=O)c1cc(Cl)c2cccnc2c1O` (stereo unspecified)?
PGC1a Ac signal: -46

Results for Cc1cc(C)nc(NC(=O)NS(=O)(=O)Nc2ccc(Br)cn2)n1 ?
PGC1a Ac signal: -44
